Measurements reported in ChEMBL document CHEMBL3763019, “Discovery of benzenesulfonamide derivatives as potent PI3K/mTOR dual inhibitors with in vivo efficacies against hepatocellular carcinoma” (Bioorg Med Chem, 2016).

Columns and labels:
MDA-MB-435 = experiment: Antiproliferative activity against human MDA-MB-435 cells incubated for 48 hrs by sulforhodamine B assay; assay type: functional; details: MDA-MB-435, 48 h
Summary of the method: (§1)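 Run externally by the US National Cancer Institute as part of its 60 human cancer cell line cytotoxicity screen (NCI-60).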

[1] = Antiproliferative activity against human SNB19 cells incubated for 48 hrs by sulforhodamine B assay; assay type: functional; details: SNB-19, 48 h; summary of the method: as §1
[2] = target: Phosphatidylinositol 4,5-bisphosphate 3-kinase catalytic subunit beta isoform (Homo sapiens, UniProt P42338); experiment: Inhibition of PI3K-beta (unknown origin) at 10 nM after 40 mins by ADP-Glo luminescent kinase assay
Chain of Phosphatidylinositol 4,5-bisphosphate 3-kinase catalytic subunit beta isoform (P42338 whole entry, looked up, canonical isoform): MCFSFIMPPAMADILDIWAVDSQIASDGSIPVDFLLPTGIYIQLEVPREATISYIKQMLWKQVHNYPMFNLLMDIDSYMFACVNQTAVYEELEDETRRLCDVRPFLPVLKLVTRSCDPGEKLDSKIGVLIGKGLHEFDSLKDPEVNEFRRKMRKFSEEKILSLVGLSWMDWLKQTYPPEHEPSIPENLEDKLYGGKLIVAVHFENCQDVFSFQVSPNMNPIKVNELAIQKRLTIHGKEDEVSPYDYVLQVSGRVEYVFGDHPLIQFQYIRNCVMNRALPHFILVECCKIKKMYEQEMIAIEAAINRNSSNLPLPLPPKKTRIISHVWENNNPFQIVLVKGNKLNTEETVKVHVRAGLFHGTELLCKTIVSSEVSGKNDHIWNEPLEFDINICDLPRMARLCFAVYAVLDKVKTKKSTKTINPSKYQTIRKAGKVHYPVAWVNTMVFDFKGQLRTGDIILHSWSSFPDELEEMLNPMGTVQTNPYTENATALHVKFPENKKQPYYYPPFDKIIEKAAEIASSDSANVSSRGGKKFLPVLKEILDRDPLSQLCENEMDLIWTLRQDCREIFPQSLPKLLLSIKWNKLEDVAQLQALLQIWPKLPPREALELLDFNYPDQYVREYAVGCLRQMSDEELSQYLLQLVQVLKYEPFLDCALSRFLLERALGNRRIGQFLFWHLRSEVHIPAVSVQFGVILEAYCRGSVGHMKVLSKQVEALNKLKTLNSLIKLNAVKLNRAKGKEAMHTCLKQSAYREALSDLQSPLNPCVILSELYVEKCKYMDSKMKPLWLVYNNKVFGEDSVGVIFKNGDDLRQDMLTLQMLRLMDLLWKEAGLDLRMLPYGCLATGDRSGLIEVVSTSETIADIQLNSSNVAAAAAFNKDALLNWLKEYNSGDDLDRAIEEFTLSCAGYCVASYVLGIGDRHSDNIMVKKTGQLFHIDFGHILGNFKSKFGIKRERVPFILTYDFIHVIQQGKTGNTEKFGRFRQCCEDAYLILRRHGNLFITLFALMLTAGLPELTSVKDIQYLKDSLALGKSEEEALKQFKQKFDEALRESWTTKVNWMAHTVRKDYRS
Summary of the method: (§2)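 Final enzyme was PI3Kβ 4.8 nM and PI3Kγ 7.6 nM. ADP-Glo reagent stopped the reaction (40 min), then detection reagent was added (60 min) and luminescence read. Percent inhibition was derived from RLU.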

[3] = Antiproliferative activity against human SF539 cells incubated for 48 hrs by sulforhodamine B assay; assay type: functional; details: SF-539, 48 h; summary of the method: as §1
[4] = Antiproliferative activity against human DU145 cells incubated for 48 hrs by sulforhodamine B assay; assay type: functional; details: DU-145, 48 h; summary of the method: as §1
Mus musculus [5] = experiment: Toxicity in BALB/C nude mouse xenografted with human Bel7404 cells assessed as mortality at 30 mg/kg, po qd for 14 consecutive days; assay type: organism-based; details: in vivo
Summary of the method: (§3)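 Male BALB/C nude mice were implanted with BEL-7404 cells. When tumors reached 100–300 mm³ (after 12 days), mice were randomized to 6 per treatment group and 8 controls. The drug, suspended in 5% polysorbate 80 in water, was given orally once daily for 14 days from day 13. Body weight and mortality were tracked during dosing, and mice were sacrificed on day 29.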

[6] = Antiproliferative activity against human BT549 cells incubated for 48 hrs by sulforhodamine B assay; assay type: functional; details: BT-549, 48 h; summary of the method: as §1
SK-MEL-2 = experiment: Antiproliferative activity against human SK-MEL-2 cells incubated for 48 hrs by sulforhodamine B assay; assay type: functional; details: SK-MEL-2, 48 h; summary of the method: as §1
[7] = Antiproliferative activity against human NCI-ADR-RES cells incubated for 48 hrs by sulforhodamine B assay; assay type: functional; summary of the method: as §1
[8] = Antiproliferative activity against human SNB75 cells incubated for 48 hrs by sulforhodamine B assay; assay type: functional; details: SNB-75, 48 h; summary of the method: as §1
[9] = Antiproliferative activity against human NCI60 incubated for 48 hrs by sulforhodamine B assay; assay type: functional; details: NCI60, 48 h; summary of the method: as §1
U-251 = experiment: Antiproliferative activity against human U251 cells incubated for 48 hrs by sulforhodamine B assay; assay type: functional; details: U-251, 48 h
NCI-H322M = experiment: Antiproliferative activity against human NCI-H322M cells incubated for 48 hrs by sulforhodamine B assay; assay type: functional; summary of the method: as §1
786-0 = experiment: Antiproliferative activity against human 786-0 cells incubated for 48 hrs by sulforhodamine B assay; assay type: functional; details: 786-0, 48 h; summary of the method: as §1
EKVX = experiment: Antiproliferative activity against human EKVX cells incubated for 48 hrs by sulforhodamine B assay; assay type: functional
NCI-H23 = experiment: Antiproliferative activity against human NCI-H23 cells incubated for 48 hrs by sulforhodamine B assay; assay type: functional; details: NCI-H23, 48 h; summary of the method: as §1
NCI-H522 = experiment: Antiproliferative activity against human NCI-H522 cells incubated for 48 hrs by sulforhodamine B assay; assay type: functional; details: NCI-H522, 48 h; summary of the method: as §1
[10] = target: Phosphatidylinositol 4,5-bisphosphate 3-kinase catalytic subunit alpha isoform (Homo sapiens, UniProt P42336); experiment: Inhibition of PI3K-alpha (unknown origin) using PIP2 as substrate incubated for 1 hr by Kinase-Glo luminescent kinase assay
Chain of Phosphatidylinositol 4,5-bisphosphate 3-kinase catalytic subunit alpha isoform (P42336 whole entry, canonical isoform): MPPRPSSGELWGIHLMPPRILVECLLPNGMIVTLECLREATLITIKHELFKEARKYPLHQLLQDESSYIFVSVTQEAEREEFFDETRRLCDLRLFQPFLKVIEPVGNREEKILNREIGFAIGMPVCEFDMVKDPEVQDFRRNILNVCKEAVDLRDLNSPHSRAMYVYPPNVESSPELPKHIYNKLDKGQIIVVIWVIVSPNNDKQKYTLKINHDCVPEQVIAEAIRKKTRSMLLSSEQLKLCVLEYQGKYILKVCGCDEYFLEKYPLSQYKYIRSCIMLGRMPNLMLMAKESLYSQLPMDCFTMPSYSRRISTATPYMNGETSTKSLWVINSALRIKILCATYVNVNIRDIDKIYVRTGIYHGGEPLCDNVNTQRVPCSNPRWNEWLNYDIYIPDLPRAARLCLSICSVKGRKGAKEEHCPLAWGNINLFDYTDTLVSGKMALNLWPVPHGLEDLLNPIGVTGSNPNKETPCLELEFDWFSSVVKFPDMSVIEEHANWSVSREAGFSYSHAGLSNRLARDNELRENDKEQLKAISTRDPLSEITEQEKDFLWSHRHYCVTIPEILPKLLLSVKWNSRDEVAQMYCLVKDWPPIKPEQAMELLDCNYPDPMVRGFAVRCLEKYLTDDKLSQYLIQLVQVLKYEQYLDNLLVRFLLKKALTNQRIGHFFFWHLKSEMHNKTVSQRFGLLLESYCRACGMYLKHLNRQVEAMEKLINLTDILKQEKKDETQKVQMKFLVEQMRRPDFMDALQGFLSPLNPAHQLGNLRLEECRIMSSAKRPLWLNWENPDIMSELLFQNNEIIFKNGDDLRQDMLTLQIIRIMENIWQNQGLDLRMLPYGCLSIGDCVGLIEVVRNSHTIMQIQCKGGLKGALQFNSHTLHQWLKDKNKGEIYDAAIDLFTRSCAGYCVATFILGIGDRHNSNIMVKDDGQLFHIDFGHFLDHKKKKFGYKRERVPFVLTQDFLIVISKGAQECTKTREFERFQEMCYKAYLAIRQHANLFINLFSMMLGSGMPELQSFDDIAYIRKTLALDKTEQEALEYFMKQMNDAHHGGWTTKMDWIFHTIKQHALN

[11] = Cytotoxicity against human Bel7404 cells after 72 hrs by MTT assay; assay type: functional, cell-based; details: BEL-7404, 72 h
Summary of the method: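 Log-phase cells at 40,000–50,000 cells/mL in DMEM with 10% FBS and antibiotics were seeded and cultured overnight at 37 °C, 5% CO₂. Compounds were diluted in DMSO/PBS from 10^-4 to 10^-9 M and applied for 72 h. MTT (5 mg/mL stock) was then added for 4 h and absorbance read at 570 nm. IC50 came from nonlinear regression on triplicate wells, averaged.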

[12] = target: T1, Serine/threonine-protein kinase mTOR (Homo sapiens, UniProt P42345); experiment: Inhibition of mTOR kinase (unknown origin) assessed as suppression of ULight-4E-BP1 substrate phosphorylation incubated for 1 hr by lance ultra assay
Mus musculus [13] = experiment: Toxicity in BALB/C nude mouse xenografted with human Bel7404 cells assessed as reduction in body weight at 30 mg/kg, po qd for 14 consecutive days; assay type: organism-based; details: in vivo; summary of the method: as §3
MDA-MB-468 = experiment: Antiproliferative activity against human MDA-MB-468 cells incubated for 48 hrs by sulforhodamine B assay; assay type: functional; details: MDA-MB-468, 48 h; summary of the method: as §1
[14] = Antiproliferative activity against human COLO205 cells incubated for 48 hrs by sulforhodamine B assay; assay type: functional; details: COLO 205, 48 h; summary of the method: as §1
[15] = target: Phosphatidylinositol 4,5-bisphosphate 3-kinase catalytic subunit gamma isoform (Homo sapiens, UniProt P48736); experiment: Inhibition of PI3K-gamma (unknown origin) at 10 nM after 40 mins by ADP-Glo luminescent kinase assay; summary of the method: as §2
Chain of Phosphatidylinositol 4,5-bisphosphate 3-kinase catalytic subunit gamma isoform (P48736 whole entry, looked up, canonical isoform): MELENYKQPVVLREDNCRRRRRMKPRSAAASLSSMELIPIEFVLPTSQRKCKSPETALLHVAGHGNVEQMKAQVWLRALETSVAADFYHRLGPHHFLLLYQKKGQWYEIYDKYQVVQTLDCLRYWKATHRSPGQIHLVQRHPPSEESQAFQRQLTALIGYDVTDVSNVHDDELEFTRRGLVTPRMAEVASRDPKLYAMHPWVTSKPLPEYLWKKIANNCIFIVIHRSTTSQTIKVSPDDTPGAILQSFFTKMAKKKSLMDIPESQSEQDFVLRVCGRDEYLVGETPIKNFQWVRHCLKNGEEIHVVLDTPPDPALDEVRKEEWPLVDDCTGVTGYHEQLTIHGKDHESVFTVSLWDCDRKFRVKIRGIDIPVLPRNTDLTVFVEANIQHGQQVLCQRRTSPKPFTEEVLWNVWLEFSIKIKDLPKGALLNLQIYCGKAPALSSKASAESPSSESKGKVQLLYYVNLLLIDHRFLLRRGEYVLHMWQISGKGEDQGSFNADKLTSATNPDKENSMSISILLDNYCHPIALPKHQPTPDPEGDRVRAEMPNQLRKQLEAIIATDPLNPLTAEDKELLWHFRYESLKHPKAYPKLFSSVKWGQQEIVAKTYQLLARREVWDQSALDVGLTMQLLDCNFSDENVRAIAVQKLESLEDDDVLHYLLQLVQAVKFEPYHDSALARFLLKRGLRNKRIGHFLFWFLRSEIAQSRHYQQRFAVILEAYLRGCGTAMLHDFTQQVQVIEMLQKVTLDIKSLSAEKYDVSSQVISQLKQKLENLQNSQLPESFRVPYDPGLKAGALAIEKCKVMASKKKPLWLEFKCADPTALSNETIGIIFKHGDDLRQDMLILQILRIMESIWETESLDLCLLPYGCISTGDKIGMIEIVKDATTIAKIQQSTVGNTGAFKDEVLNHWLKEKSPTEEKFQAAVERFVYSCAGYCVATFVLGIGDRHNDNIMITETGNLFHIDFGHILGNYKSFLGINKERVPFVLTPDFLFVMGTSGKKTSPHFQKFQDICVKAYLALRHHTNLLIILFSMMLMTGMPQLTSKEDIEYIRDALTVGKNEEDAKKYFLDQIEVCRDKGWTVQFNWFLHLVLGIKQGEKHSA

[16] = Antiproliferative activity against human RPMI8226 cells incubated for 48 hrs by sulforhodamine B assay; assay type: functional; details: RPMI-8226, 48 h
[17] = target: T1, Serine/threonine-protein kinase mTOR; experiment: Inhibition of insulin-stimulated mTOR phosphorylation in human A549 cells after 30 mins by Western blot analysis; assay type: cell-based
Summary of the method: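 A549 cells were insulin-stimulated for 2 h, then exposed to four compound concentrations for 30 min. Lysis was in ice-cold RIPA buffer, protein was quantified by BCA, and lysates were run on 10% SDS-PAGE and transferred to nitrocellulose. Detection was by infrared imaging, with β-actin as loading control.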

[18] = read-out: pLC50 (the source's name) (converted)

COc1ncc(-c2ccc3nccc(C#CCN4CCN(S(C)(=O)=O)CC4)c3c2)cc1NS(=O)(=O)c1ccc(F)cc1F
GI50 (MDA-MB-435): 75.9 nM | CC50 (MDA-MB-435; [18]): 6610 nM | TGI (MDA-MB-435; read-out: pTGI (converted)): 1070 nM | GI50 [1]: 355 nM | CC50 [1, 18]: 15100 nM | TGI ([1]; read-out: pTGI (converted)): 2510 nM | inhibition [2]: 69% | GI50 [3]: 55 nM | CC50 [3, 18]: 2690 nM | TGI ([3]; read-out: pTGI (converted)): 363 nM | GI50 [4]: 100 nM | CC50 [4, 18]: 41700 nM | TGI ([4]; read-out: pTGI (converted)): 12900 nM | Activity (Mus musculus [5]): Non-toxic | GI50 [6]: 41.7 nM | CC50 [6, 18]: 4570 nM | TGI ([6]; read-out: pTGI (converted)): 813 nM | GI50 (SK-MEL-2): 110 nM | CC50 (SK-MEL-2; [18]): 26300 nM | TGI (SK-MEL-2; read-out: pTGI (converted)): 871 nM | GI50 [7]: 355 nM | CC50 [7, 18]: 79400 nM | TGI ([7]; read-out: pTGI (converted)): 12000 nM | GI50 [8]: 10.7 nM | CC50 [8, 18]: 28800 nM | TGI ([8]; read-out: pTGI (converted)): 151 nM | GI50 [9]: 65 nM | GI50 (U-251): 178 nM | CC50 (U-251; [18]): 4680 nM | TGI (U-251; read-out: pTGI (converted)): 1510 nM | GI50 (NCI-H322M): 110 nM | CC50 (NCI-H322M; [18]): 36300 nM | TGI (NCI-H322M; read-out: pTGI (converted)): 6920 nM | GI50 (786-0): 44.7 nM | CC50 (786-0; [18]): 49000 nM | TGI (786-0; read-out: pTGI (converted)): 1450 nM | GI50 (EKVX): 25.7 nM | CC50 (EKVX; [18]): 42700 nM | GI50 (NCI-H23): 295 nM | CC50 (NCI-H23; [18]): 20000 nM | TGI (NCI-H23; read-out: pTGI (converted)): 2690 nM | GI50 (NCI-H522): 178 nM | CC50 (NCI-H522; [18]): 5890 nM | TGI (NCI-H522; read-out: pTGI (converted)): 1740 nM | IC50 [10]: 2 nM | IC50 [11]: 20 nM | IC50 [12]: 5.4 nM | Activity (Mus musculus [13]): Non-toxic | GI50 (MDA-MB-468): 17 nM | CC50 (MDA-MB-468; [18]): 1380 nM | TGI (MDA-MB-468; read-out: pTGI (converted)): 85.1 nM | GI50 [14]: 42.7 nM | CC50 [14, 18]: 7240 nM | TGI ([14]; read-out: pTGI (converted)): 1120 nM | inhibition [15]: 95% | GI50 [16]: 263 nM | TGI ([16]; read-out: pTGI (converted)): 1450 nM | inhibition [17]: Dose-dependent effect
